Assay results reported in PubChem BioAssay.
Activity calls are given as the source filed them.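 How the source made its calls, unless noted: active means viability at or below 10% of carrier control in both of two separate runs; inconclusive means viability at or below 10% in only one of the two runs; inactive means the rest.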

Legend:
[1] = reducers of endogenous Her2 protein level, primary screen, SKBR3 breast tumor cells, AlphaScreen, ATP viability (AID 461;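 active means Her2 level under about 52% in both replicate screens, with viability over 70% of control, limit read from the data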;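 on Her2 level: lower value means less Her2 protein in the cells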;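 on viability: percent of carrier control wells set as 100% viability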); conditions: 18-24 h, measured here: SKBR3 viability, ATP luminescence, at 10 µM
[2] = biological target: Receptor tyrosine-protein kinase erbB-2 (Homo sapiens) (UniProt P04626); test: as above; conditions: 18-24 h, at 10 µM, stronger effect = lower value
[3] = SK-BR-3 cell growth inhibitors, pilot screen, 24 h, human (AID 572); conditions: SK-BR-3 viability, CellTiter-Glo luminescence, at 10 µM, stronger effect = lower value;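 further: compound exposure lasted between 18 and 24 h rather than exactly 24 h; 100% = carrier-treated control wells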
[4] = HUVEC growth inhibition – cell-based, human, primary screen (AID 575;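 active means viability at or below 30% in both replicate assays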;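 further: 100% = median of untreated cell wells with 0.1% DMSO on each plate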); conditions: HUVEC proliferation, CellTiter-Glo luminescence, 72 h; at 10 µM; stronger effect = lower value
Outline: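 System: primary human umbilical vein endothelial cells; Quantity: 1250 endothelial cells in each well; Buffer or medium: supplemented EBM, 2% fetal bovine serum; Doses: one dose, 10 µM final, 0.1% DMSO; Incubation: 72 h compound incubation; Technique: ATP-based CellTiter-Glo luminescent read; Evaluation: percent of median DMSO-control luminescence; Controls: vehicle and MePR control wells.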

[5] = growth inhibitors of H69AR lung tumor, primary screen, human, duplicate replicates (AID 580;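 active means viability at or under a set limit in both replicates, limit being median viability minus 3 SD, cut at about 48% in these data, passing the limit was not always enough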;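 further: 100% = mean luminescence of untreated wells and 0% = no signal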); conditions: H69AR lung tumor cells viability, ATP luminescence, 72 h; at 10 µM; stronger effect = lower value
[6] = reversal of MRP1-mediated doxorubicin resistance, pilot screen, H69AR cells, doxorubicin co-treatment (AID 601;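 active means viability loss from added drug above about 55%, and viability with drug at most 40%, in both replicates, limit read from the data, passing the limit was not always enough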); conditions: CellTiter-Glo, 72 h, at 10 µM; for differential viability (reversal): stronger effect = higher value
[7] = 384-well plate pilot, post-Golgi transport modulator project, inhibition of yeast transport mutant growth (AID 636; in the data active means inhibition above about 31%); conditions: absorbance 615 nm, about 18 h, stronger effect = higher value
[8] = growth suppression of yeast trafficking mutant, preliminary HTS, modulators of trafficking downstream of Golgi apparatus project, 1536-format plate, OD 615 nm (AID 637; in the data active means inhibition above about 30%); conditions: yeast transport mutant growth, absorbance 615 nm, 18 h; stronger effect = higher value
[9] = H69AR cells + 2 uM doxorubicin, measured here: viability with 2 uM doxorubicin, stronger effect = lower value
[10] = H69AR cells, compound alone cytotoxicity

Receptor tyrosine-protein kinase erbB-2 (Homo sapiens), sequence (P04626 whole entry, looked up): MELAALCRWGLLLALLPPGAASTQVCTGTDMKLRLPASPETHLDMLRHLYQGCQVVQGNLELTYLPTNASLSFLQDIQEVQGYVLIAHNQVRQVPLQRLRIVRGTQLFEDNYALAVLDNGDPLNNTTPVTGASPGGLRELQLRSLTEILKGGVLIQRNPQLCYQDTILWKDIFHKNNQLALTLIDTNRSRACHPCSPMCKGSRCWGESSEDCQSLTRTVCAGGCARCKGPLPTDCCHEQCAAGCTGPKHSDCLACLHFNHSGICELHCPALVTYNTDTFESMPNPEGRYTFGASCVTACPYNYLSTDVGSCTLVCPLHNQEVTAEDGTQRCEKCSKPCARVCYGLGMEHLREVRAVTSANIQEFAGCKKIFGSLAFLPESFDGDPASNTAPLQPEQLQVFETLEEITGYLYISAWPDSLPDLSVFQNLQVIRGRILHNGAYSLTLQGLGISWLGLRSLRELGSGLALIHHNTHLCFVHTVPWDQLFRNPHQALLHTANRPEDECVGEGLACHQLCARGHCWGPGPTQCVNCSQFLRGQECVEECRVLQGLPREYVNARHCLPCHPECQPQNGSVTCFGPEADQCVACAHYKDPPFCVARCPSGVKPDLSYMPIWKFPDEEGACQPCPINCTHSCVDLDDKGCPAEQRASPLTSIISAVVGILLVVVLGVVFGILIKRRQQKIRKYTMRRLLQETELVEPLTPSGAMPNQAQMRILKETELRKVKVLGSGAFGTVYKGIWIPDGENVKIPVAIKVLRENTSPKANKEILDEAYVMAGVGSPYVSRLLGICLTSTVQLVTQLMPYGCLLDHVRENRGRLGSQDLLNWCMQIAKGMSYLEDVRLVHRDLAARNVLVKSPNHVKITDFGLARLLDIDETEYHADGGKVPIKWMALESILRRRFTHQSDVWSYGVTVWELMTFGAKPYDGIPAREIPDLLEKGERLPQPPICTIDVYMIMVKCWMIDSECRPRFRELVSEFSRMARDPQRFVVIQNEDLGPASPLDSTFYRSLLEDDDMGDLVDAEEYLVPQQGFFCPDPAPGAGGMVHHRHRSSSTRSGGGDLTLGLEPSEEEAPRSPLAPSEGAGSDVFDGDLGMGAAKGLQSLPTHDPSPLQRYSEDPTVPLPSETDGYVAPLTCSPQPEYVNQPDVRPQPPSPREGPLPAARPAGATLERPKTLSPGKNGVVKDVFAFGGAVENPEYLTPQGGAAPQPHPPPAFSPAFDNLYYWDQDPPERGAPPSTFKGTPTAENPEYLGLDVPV

Row | SMILES | viability [1] [%] | Her2 level [2] | viability [3] | viability [4] | viability [5] | differential viability (reversal) ([6]; H69AR cells + 2 uM doxorubicin) | viability [6, 9] [%] | viability [6, 10] [%] | inhibition [7] | inhibition [8]
1 | COc1cc(Nc2cc(C)nc3ncnn23)cc(OC)c1OC | 102 | 98.5% (inactive) | 102% (inactive) | 98.2% (inactive) | 100% (inactive) | 21% (inactive) | 79.3 | 100 | 1.6% (inactive) | -3.11% (inactive)
2 | Cc1ccnc(NS(=O)(=O)c2ccc(NC(=O)Cc3cccs3)cc2)n1 | 94.5 | 111% (inactive) | 94.5% (inactive) | 87.6% (inactive) | 100% (inactive) | 8.61% (inactive) | 91.9 | 100 | 2.84% (inactive) | -2.79% (inactive)
3 | CC(C)(C)c1cc(NS(=O)(=O)c2ccc3c(c2)OCCO3)on1 | 131 | 88% (inactive) | 131% (inactive) | 98.1% (inactive) | 89.6% (inactive) | -3.41% (inactive) | 93 | 89.6 | -1.3% (inactive) | 5.24% (inactive)
4 | COc1ccccc1CNS(=O)(=O)c1cccc(S(=O)(=O)N2CCOCC2)c1 | 91.5 | 101% (inactive) | 91.5% (inactive) | 81.6% (inactive) | 91.7% (inactive) | 3.38% (inactive) | 88.3 | 91.7 | -3.2% (inactive) | -1.48% (inactive)
5 | CCOCCn1c(CN2CCN(c3cccc(Cl)c3)CC2)nc2c1c(=O)n(C)c(=O)n2C | 85 | 110% (inactive) | 85% (inactive) | 94.5% (inactive) | 80.1% (inactive) | 41.5% (inactive) | 38.6 | 80.1 | -3.07% (inactive) | -6.17% (inactive)
6 | COc1cc(CN2CCSCC2)cc(OC)c1OC | 89.5 | 150% (inactive) | 89.5% (inactive) | 88.8% (inactive) | 109% (inactive) | 21% (inactive) | 87.7 | 109 | -0.65% (inactive) | -1.83% (inactive)
7 | Cc1cc(=O)oc(C)c1C(=O)O | 102 | 118% (inactive) | 102% (inactive) | 97.1% (inactive) | 92% (inactive) | 7.3% (inactive) | 84.7 | 92 | -6.1% (inactive) | 9.34% (inactive)
8 | COc1cccc(C(=O)Nc2ccc(NC(C)=O)cn2)c1 | 98 | 76% (inactive) | 98% (inactive) | 92.4% (inactive) | 106% (inactive) | 12.5% (inactive) | 93.2 | 106 | -5.27% (inactive) | -4.92% (inactive)
9 | CC1CN(c2nc3ccccc3nc2C(C#N)C(=O)OC2CCCCC2)CC(C)O1 (stereo not given) | 94 | 97% (inactive) | 94% (inactive) | 78.7% (inactive) | 96.1% (inactive) | 12.6% (inactive) | 83.5 | 96.1 | -5.07% (inactive) | 2.54% (inactive)
10 | Cc1cc(NS(=O)(=O)c2ccc(NC(=O)C(C)N3C(=O)c4ccccc4C3=O)cc2)nc(C)n1 (stereo not given) | 99 | 92% (inactive) | 99% (inactive) | 112% (inactive) | 97.4% (inactive) | 5.72% (inactive) | 91.7 | 97.4 | -2.89% (inactive) | 5.25% (inactive)
11 | Cc1nc(SC2C=CS(=O)(=O)C2)n[nH]1 (stereo not given) | 104 | 88% (inactive) | 104% (inactive) | 99.7% (inactive) | 86.3% (inactive) | -13.9% (inactive) | 100 | 86.3 | -7.07% (inactive) | 3.11% (inactive)
12 | COc1ccc(S(=O)(=O)Cc2ccc(C(=O)N3CCN(Cc4ccccc4)CC3)o2)cc1 | 86.5 | 102% (inactive) | 86.5% (inactive) | 95% (inactive) | 84.9% (inactive) | -0.78% (inactive) | 85.6 | 84.9 | -1.41% (inactive) | 0.5% (inactive)
13 | Cc1ccc(C2/C(=C(/O)c3cnn(-c4ccccc4)c3C)C(=O)C(=O)N2CCN2CCOCC2)o1 (stereo not given) | 77.5 | 79% (inactive) | 77.5% (inactive) | 112% (inactive) | 85% (inactive) | 7.89% (inactive) | 77.1 | 85 | -4.61% (inactive) | -1.09% (inactive)
14 | Cc1ccc(-n2ncc3c(N4CCN(c5ccc(F)cc5)CC4)ncnc32)c(C)c1 | 87.5 | 94.5% (inactive) | 87.5% (inactive) | 91.8% (inactive) | 71.4% (inactive) | 31.8% (inactive) | 39.6 | 71.4 | 0.26% (inactive) | -3.55% (inactive)
15 | O=c1[nH]c2cc3c(cc2cc1C(c1nnnn1Cc1ccccc1)N1CCCc2ccccc21)OCO3 (stereo not given) | 98.5 | 95.5% (inactive) | 98.5% (inactive) | 79.3% (inactive) | 61.6% (inactive) | -0.235% (inactive) | 61.8 | 61.6 | -3.73% (inactive) | 4.43% (inactive)
16 | Cc1ccccc1Cn1ccc(NC(=O)c2cnn3c(C(F)(F)F)cc(-c4ccco4)nc23)n1 | 76.5 | 81% (inactive) | 76.5% (inactive) | 62.3% (inactive) | 60.4% (inactive) | 25.2% (inactive) | 35.3 | 60.4 | -4.13% (inactive) | 5.9% (inactive)

Row | SMILES | viability [1] [%] | Her2 level [2] | viability [3] | viability [4] | viability [5] | differential viability (reversal) ([6]; H69AR cells + 2 uM doxorubicin) | viability [6, 9] [%] | viability [6, 10] [%] | inhibition [7] | inhibition [8]
17 | CCOc1cc2[nH]c(=S)n(CC3CCCO3)c(=O)c2cc1OCC (stereo not given) | 105 | 103% (inactive) | 105% (inactive) | 88.3% (inactive) | 87.8% (inactive) | 7.12% (inactive) | 80.7 | 87.8 | -4.46% (inactive) | -3.77% (inactive)
18 | O=C(NCc1ccc(Cl)cc1)c1ccc(COCC(F)(F)F)o1 | 100 | 91% (inactive) | 100% (inactive) | 88.5% (inactive) | 101% (inactive) | 20.9% (inactive) | 79.7 | 101 | -1.45% (inactive) | -5.27% (inactive)
19 | COc1cccc(C2CC(c3ccccc3)n3ncnc3N2)c1 (stereo not given) | 87 | 112% (inactive) | 87% (inactive) | 93.5% (inactive) | 90.2% (inactive) | 10.2% (inactive) | 80 | 90.2 | 2.82% (inactive) | 3.67% (inactive)
20 | Cc1nnc(N(C)C(=O)c2cccnc2)s1 | 110 | 110% (inactive) | 110% (inactive) | 93.1% (inactive) | 88.7% (inactive) | 1.22% (inactive) | 87.5 | 88.7 | 0.96% (inactive) | 3.33% (inactive)
21 | O=C1C2C3C=CC(C3=C3CCCCC3)C2C(=O)N1c1ccccc1 (stereo not given) | 131 | 89.5% (inactive) | 131% (inactive) | 103% (inactive) | 95.8% (inactive) | 1.16% (inactive) | 94.7 | 95.8 | -3.12% (inactive) | -2.06% (inactive)
22 | O=C(CC(CC(=O)c1ccccc1)C(=O)O)c1ccccc1 | 89 | 101% (inactive) | 89% (inactive) | 107% (inactive) | 102% (inactive) | 5.54% (inactive) | 96.5 | 102 | 3.6% (inactive) | -6.77% (inactive)
23 | COc1cc(N=c2ssnc2Cl)cc(OC)c1 | 84.5 | 111% (inactive) | 84.5% (inactive) | 78% (inactive) | 3.23% (active) | -1.38% (inactive) | 4.61 | 3.23 | -5% (inactive) | 0.48% (inactive)
24 | COc1ccc(N2CCN(C(=O)CSc3nnc(Cn4nnc5ccccc54)n3C)CC2)cc1 | 99.5 | 111% (inactive) | 99.5% (inactive) | 108% (inactive) | 103% (inactive) | 11.4% (inactive) | 92.1 | 103 | -1.97% (inactive) | -6.61% (inactive)
25 | O=C(CSc1nnc(SCc2ccc(Cl)cc2)s1)N1CCN(C(=O)c2ccco2)CC1 | 80.5 | 93% (inactive) | 80.5% (inactive) | 70.3% (inactive) | 100% (inactive) | 10.9% (inactive) | 89.2 | 100 | -8.36% (inactive) | -5.56% (inactive)
26 | COc1ccc2ccccc2c1CN1CCCC(CO)C1 (stereo not given) | 92.5 | 85.5% (inactive) | 92.5% (inactive) | 92.9% (inactive) | 82% (inactive) | 1.51% (inactive) | 80.5 | 82 | -1.82% (inactive) | 0.82% (inactive)
27 | CCS(=O)(=O)N1CCC(C(=O)NC2CCCCC2)CC1 | 113 | 99% (inactive) | 113% (inactive) | 92.7% (inactive) | 97.4% (inactive) | 11.3% (inactive) | 86.1 | 97.4 | 1.84% (inactive) | 3.28% (inactive)
28 | Cc1ccc(S(=O)(=O)CC2CSc3nnc(C)c(=O)n32)cc1 (stereo not given) | 136 | 112% (inactive) | 136% (inactive) | 125% (inactive) | 88% (inactive) | 2.67% (inactive) | 85.4 | 88 | -5.26% (inactive) | 1.17% (inactive)
29 | CCCCOc1ccc(-c2ncc(C(=O)OCC)c(N)n2)cc1 | 89.5 | 88% (inactive) | 89.5% (inactive) | 103% (inactive) | 90% (inactive) | 8.43% (inactive) | 81.5 | 90 | -6.8% (inactive) | -6.03% (inactive)
30 | COc1ccc(-c2c3c(=O)n(C)c(=O)n(C)c3cn2-c2cccc(OC)c2)cc1 | 105 | 97% (inactive) | 105% (inactive) | 95.9% (inactive) | 89.7% (inactive) | -3.48% (inactive) | 93.2 | 89.7 | 0.39% (inactive) | -6.03% (inactive)
31 | CC(NC(=O)c1ccc2c(c1)OCO2)C(c1cccs1)N1CCOCC1 (stereo not given) | 97.5 | 82.5% (inactive) | 97.5% (inactive) | 106% (inactive) | 105% (inactive) | 13.5% (inactive) | 91.1 | 105 | -4.81% (inactive) | -0.95% (inactive)
